Source: ChEMBL document CHEMBL1122026, “Antiestrogenic properties of substituted benz[a]anthracene-3,9-diols” (1982)

Key:
Rattus norvegicus [1] = species: Rattus norvegicus; assay: Affinity constant was measured by inhibition of estrus in ovariectomized rats treated with 17-beta-estradiol at a dose of 5 mg; format: functional, organism-based
Rattus norvegicus [2] = species: Rattus norvegicus; assay: Antiestrogenic potency was measured by inhibition of estrus in ovariectomized rats treated with 17-beta-estradiol at a dose of 5 mg; format: functional
Outline: (§1)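 Ovariectomized rats were given 17β-estradiol together with the test compound. Vaginal smears were taken 32 h later; rats with cornified epithelial cells in the smear were scored as in estrus. The 32 h time point was chosen from smears taken at 0, 8, 24, 32, 48, 56 and 72 h. Read-out: percentage of rats in estrus, and its inhibition.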

Rattus norvegicus [3] = species: Rattus norvegicus; assay: Antiestrogenic potency was measured by inhibition of estrus in ovariectomized rats treated with 17-beta-estradiol at a dose of 0.5 mg; format: functional; outline: as §1
Rattus norvegicus [4] = species: Rattus norvegicus; assay: Affinity constant was measured by inhibition of estrus in ovariectomized rats treated with 17-beta-estradiol; format: functional, organism-based

| Structure (SMILES) | Ka (Rattus norvegicus [1]) [M⁻¹] | Inhibition (Rattus norvegicus [2]) [%] | Inhibition (Rattus norvegicus [3]) [%] | Ka (Rattus norvegicus [4]) [M⁻¹] |
| --- | --- | --- | --- | --- |
| Cc1c2ccc(O)cc2cc2ccc3cc(O)ccc3c12 | 4.3e+07 | 44 | – | – |
| Cc1c2cc(O)ccc2cc2c1ccc1cc(O)ccc12 | 1.8e+09 | 22 | – | – |
| Oc1ccc2cc3c(ccc4cc(O)ccc43)cc2c1 | 3e+07 | 12 | – | – |
| COc1ccc2c(c1)CCC(c1ccccc1)=C2c1ccc(OCCN2CCCC2)cc1 [NAFOXIDINE] | – | – | 44 | – |
| C[C@]12CC[C@@H]3c4ccc(O)cc4CC[C@H]3[C@@H]1C[C@@H](O)[C@@H]2O | – | – | – | 7e+09 |
| Cc1c2cc(O)ccc2c(C)c2c1ccc1cc(O)ccc12 | 1.7e+08 | 74 | 44 | – |
| CC(=O)Oc1ccc2c(ccc3c(C)c4cc(OC(C)=O)ccc4c(C)c32)c1 | – | 67 | – | – |
